Measured values published in ChEMBL document CHEMBL1153230, “Synthesis and evaluation of 3-amino-6-aryl-pyridazines as selective CB(2) agonists for the treatment of inflammatory pain” (Bioorg Med Chem Lett, 2010).
In brackets after ≈: the same amount, converted by molar mass. Activity calls are given as the source filed them. The rule behind the calls is not given here.

Tests used:
Cannabinoid receptor 2 [1] = target: T1, Cannabinoid receptor 2 (Homo sapiens, UniProt P34972); experiment: Agonist activity at human CB2 receptor relative to HU210; assay type: functional
T1 sequence (P34972 whole entry): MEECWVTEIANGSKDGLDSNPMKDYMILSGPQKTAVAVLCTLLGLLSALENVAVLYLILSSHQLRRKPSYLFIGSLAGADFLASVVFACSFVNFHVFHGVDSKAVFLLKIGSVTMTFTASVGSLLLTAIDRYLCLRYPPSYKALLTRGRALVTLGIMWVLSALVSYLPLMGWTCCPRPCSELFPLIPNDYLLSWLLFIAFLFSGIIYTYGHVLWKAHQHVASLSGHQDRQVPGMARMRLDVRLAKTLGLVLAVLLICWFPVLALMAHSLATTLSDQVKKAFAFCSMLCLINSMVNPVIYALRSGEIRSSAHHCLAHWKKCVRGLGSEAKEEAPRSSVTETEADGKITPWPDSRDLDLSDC
Outline: (§1)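 Agonist pEC50 and efficacy at human receptor. Efficacy is expressed as a percentage relative to HU210 efficacy. Values are the mean of at least two determinations.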

Cannabinoid receptor 1 [2] = target: T2, Cannabinoid receptor 1 (Homo sapiens, UniProt P21554); experiment: Agonist activity at human CB1 receptor; assay type: functional; outline: as §1
T2 sequence (P21554 whole entry): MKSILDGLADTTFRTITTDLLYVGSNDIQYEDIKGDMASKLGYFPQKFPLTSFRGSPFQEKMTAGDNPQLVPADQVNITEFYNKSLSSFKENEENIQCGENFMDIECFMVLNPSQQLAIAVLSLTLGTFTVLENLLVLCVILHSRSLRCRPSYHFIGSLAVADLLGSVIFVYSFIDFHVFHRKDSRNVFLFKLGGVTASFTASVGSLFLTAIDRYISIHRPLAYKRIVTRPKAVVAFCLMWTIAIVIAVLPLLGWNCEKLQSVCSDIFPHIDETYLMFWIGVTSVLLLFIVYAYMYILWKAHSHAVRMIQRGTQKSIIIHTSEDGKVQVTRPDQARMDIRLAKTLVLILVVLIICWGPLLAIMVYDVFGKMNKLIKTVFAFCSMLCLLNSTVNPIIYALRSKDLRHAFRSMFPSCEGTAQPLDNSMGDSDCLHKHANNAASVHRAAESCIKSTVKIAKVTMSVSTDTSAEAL

Cannabinoid receptor 2 [3] = target: T1, Cannabinoid receptor 2; experiment: Agonist activity at human CB2 receptor; assay type: functional; outline: as §1
Cannabinoid receptor 1 [4] = target: T2, Cannabinoid receptor 1; experiment: Agonist activity at human CB1 receptor relative to HU210; assay type: functional; outline: as §1
[5] = Tmax in rat at 3 mg/kg, po; assay type: ADME, organism-based; design: dose 3 mg/kg, route oral; settings: in vivo
Outline: (§2)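 Rats given a single oral dose by gastric gavage, formulated in 1% (w/v) aqueous methylcellulose, at a target dose of 3 mg/kg free base, for pharmacokinetic parameters.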

[6] = Cmax in rat brain at 6.6 uM; assay type: ADME, organism-based; design: dose 6.6 uM
[7] = Ratio of drug level in brain to blood in rat at 1 mg/kg, po; assay type: ADME, organism-based; design: dose 1 mg/kg, route oral
Outline: (§3)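 Rat blood and brain tissue samples taken from FCA weight-bearing study animals 1 h after a 1 mg/kg oral dose. Compound concentrations measured in each; brain:blood ratio derived from the two concentrations.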

[8] = Oral bioavailability in rat at 3 mg/kg; assay type: ADME, organism-based; settings: in vivo; outline: as §2
[9] = Half life in rat at 1 mg/kg, iv; assay type: ADME, organism-based; design: dose 1 mg/kg, route intravenous; settings: in vivo
Outline: (§4)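 Rats given an intravenous infusion at a target dose of 1 mg free base/kg for pharmacokinetic parameters.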

[10] = Volume of distribution at steady state in rat at 1 mg/kg, iv; assay type: ADME, organism-based; design: dose 1 mg/kg, route intravenous; settings: in vivo, read-out: Vdss; outline: as §4
[11] = Drug level in rat brain at 1 mg/kg, po after 1 hr; assay type: ADME, organism-based; design: dose 1 mg/kg, route oral; settings: read-out: Drug uptake; outline: as §3
[12] = Drug level in rat blood at 1 mg/kg, po after 1 hr; assay type: ADME, organism-based; design: dose 1 mg/kg, route oral; outline: as §3
[13] = Blood clearance in rat at 1 mg/kg, iv; assay type: ADME, organism-based; design: dose 1 mg/kg, route intravenous; outline: as §4
Rattus norvegicus = experiment: Toxicity in rat assessed as induction of hypothermia up to 300 mg/kg po; assay type: organism-based; design: dose 300 mg/kg, route oral; settings: in vivo
[14] = Cmax in rat at 3 mg/kg, po; assay type: ADME, organism-based; design: dose 3 mg/kg, route oral; settings: in vivo; outline: as §2
[15] = Aqueous solubility of the compound; assay type: physicochemical
Cannabinoid receptor 1 [16] = target: T2, Cannabinoid receptor 1; experiment: Agonist activity at human CB1 receptor up to 30 uM; assay type: functional
Outline: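 Human CB1 receptor agonist assay, tested at concentrations up to 30 µM (method per cited reference). Potency reported as pEC50. Efficacy is expressed as a percentage of the efficacy of the full agonist HU210. Values are the mean of at least two determinations.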

SMILES | Efficacy (Cannabinoid receptor 2 [1]) [%] | EC50 (Cannabinoid receptor 1 [2]) [nM] | EC50 (Cannabinoid receptor 2 [3]) [nM] | further results
FC1(F)CCN(c2ccc(-c3cccc(Cl)c3Cl)nn2)CC1 | 83 | > 31600 | 15.8 | –
Clc1cccc(-c2ccc(NC3CCOCC3)nn2)c1Cl | – | > 31600 | > 31600 | –
c1ccc(COc2ccccc2-c2ccc(N3CCOCC3)nn2)cc1 | 45 | 3980 | 631 | Efficacy (Cannabinoid receptor 1 [4]): 11%
C[C@@H]1CC[C@H](C)N1c1ccc(-c2cncc3ccccc23)nn1 | 85 | 7940 | 10 | Tmax [5]: 54 min; Efficacy (Cannabinoid receptor 1 [4]): 71%; Cmax at 6.6 µM [6]: 11000 nM; Kp [7]: 1; bioavailability [8]: 26%; half-life [9]: 18 min; Vd [10]: 1.7 L/kg; concentration at 1 h [11]: 500 nM; concentration at 1 h [12]: 300 nM; clearance [13]: 57 mL/min/kg; Activity (Rattus norvegicus): Toxic; Cmax [14]: 340 nM
C[C@@H]1C=C[C@H](C)N1c1ccc(-c2cccc(Cl)c2Cl)nn1 | 93 | 6310 | 0.631 | Efficacy (Cannabinoid receptor 1 [4]): 21%
C[C@@H]1CC[C@H](C)N1c1ccc(-c2c[nH]c3ccccc23)nn1 | 61 | > 31600 | 251 | –
Clc1cccc(-c2cnc(N3CCOCC3)cn2)c1Cl | 89 | – | 39.8 | solubility [15]: 1 µg/mL (≈ 3.22 µM); Activity (Cannabinoid receptor 1 [16]): inactive
Clc1ccc(Cl)c(-c2ccc(N3CCOCC3)nn2)c1 | 39 | > 31600 | 398 | –
FC(F)(F)c1ccccc1-c1ccc(N2CCOCC2)nn1 | 78 | > 31600 | 1260 | –
c1ccc(COc2cccc(-c3ccc(N4CCOCC4)nn3)c2)cc1 | – | > 31600 | > 31600 | –
FC(F)(F)c1cccc(-c2ccc(N3CCOCC3)nn2)c1C(F)(F)F | 75 | > 31600 | 158 | –
C[C@@H]1CC[C@H](C)N1c1ccc(-c2cc3ccccc3o2)nn1 | 70 | > 31600 | 158 | –
C[C@@H]1CC[C@H](C)N1c1ccc(-c2cccc3cnccc23)nn1 | 93 | 20000 | 39.8 | Efficacy (Cannabinoid receptor 1 [4]): 52%
Clc1cccc(-c2cnc(N3CCOCC3)nn2)c1Cl | 78 | – | 100 | Activity (Cannabinoid receptor 1 [16]): inactive
COc1ccc(-c2ccc(N3CCOCC3)nn2)c(Cl)c1 | – | > 31600 | > 31600 | –
FC(F)(F)c1cccc(-c2ccc(N3CCOCC3)nn2)c1 | 15 | > 31600 | 1000 | –
Cc1ccc(-c2ccc(N3CCOCC3)nn2)c(Cl)c1 | – | > 31600 | > 31600 | –
C[C@@H]1CC[C@H](C)N1c1ccc(-c2cccc3ncccc23)nn1 | 75 | > 31600 | 200 | –

SMILES | Efficacy (Cannabinoid receptor 2 [1]) [%] | EC50 (Cannabinoid receptor 1 [2]) [nM] | EC50 (Cannabinoid receptor 2 [3]) [nM] | further results
Clc1cccc(-c2ccc(NC3CCCCC3)nn2)c1Cl | 69 | > 31600 | 200 | –
Clc1cc(Cl)c(Cl)c(-c2ccc(N3CCOCC3)nn2)c1 | 78 | > 31600 | 50.1 | –
Clc1ccc(-c2ccc(N3CCOCC3)nn2)c(Cl)c1 | – | > 31600 | > 31600 | –
Clc1cccc(-c2ccc(N3CCOCC3)nc2)c1Cl | – | – | – | Activity (Cannabinoid receptor 1 [16]): inactive
Clc1cccc(-c2cnc(N3CCOCC3)nc2)c1Cl | 67 | – | 200 | Activity (Cannabinoid receptor 1 [16]): inactive
COc1ccccc1-c1ccc(N2CCOCC2)nn1 | 37 | > 31600 | 12600 | –
Clc1cccc(-c2ccc(N3CCCCC3)nn2)c1Cl | 86 | > 31600 | 6.31 | –
Clc1cccc(-c2ccc(N3CCCC3)nn2)c1Cl | 56 | > 31600 | 25.1 | –
Clc1cccc(-c2ncc(N3CCOCC3)cn2)c1Cl | 92 | – | 50.1 | solubility [15]: < 1 µg/mL; Activity (Cannabinoid receptor 1 [16]): inactive
FC(F)(F)Oc1ccccc1-c1ccc(N2CCOCC2)nn1 | 55 | > 31600 | 1260 | –
C[C@@H]1CC[C@H](C)N1c1ccc(-c2cccc3cccnc23)nn1 | 82 | > 31600 | 79.4 | –
Cc1cccc(-c2ccc(N3CCOCC3)nn2)c1C | 71 | > 31600 | 2000 | –
Cc1ccccc1-c1ccc(N2CCOCC2)nn1 | 38 | > 31600 | 7940 | –
O=S1(=O)CCN(c2ccc(-c3cccc(Cl)c3Cl)nn2)CC1 | 89 | > 31600 | 631 | –
Clc1cccc(-c2ccc(N3CCOCC3)nn2)c1Cl | 76 | > 31600 | 79.4 | solubility [15]: 6 µg/mL (≈ 19.3 µM); Activity (Cannabinoid receptor 1 [16]): inactive
Clc1ccccc1-c1ccc(N2CCOCC2)nn1 | 77 | > 31600 | 1580 | –
Clc1cccc(-c2ccc(N3CCOCC3)cc2)c1Cl | 86 | – | 39.8 | Activity (Cannabinoid receptor 1 [16]): inactive
C[C@@H]1CC[C@H](C)N1c1ccc(-c2cccc(Cl)c2Cl)nn1 | 83 | 2510 | 1.26 | Efficacy (Cannabinoid receptor 1 [4]): 57%
